From PubChem BioAssay
The sample as a whole holds a higher share of hits than the screen did.
T cruzi intra = inhibitors of intracellular Trypanosoma cruzi; intracellular Trypanosoma cruzi in host cells, plate reader; activity score (inhibition), % at 5.01 µM; 4.9% of 22,000 active; in the data active means activity score above about 55%; inconclusive means no clear call, values can overlap the other calls;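 further: parasites and compound incubated about four days before reading; 0% = median of neutral control wells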
INS-1E rescue = rescue of cytokine-induced death in INS-1E beta cells | 0.1% of 20,000 active | AID 488910 | INS-1E cytokine-induced death, ATP luminescence, 48 h; normalised: neutral wells 0, positive control 100 | protection from cytokine-induced ATP loss, % at 10 µM;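 active means mean replicate protection from cytokine-induced ATP loss at least 50% and at least 75% of replicates each reaching 50%; inconclusive means meets only one of the two criteria, mean or replicate share; inactive means fails both the mean and replicate share criteria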
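Assay system: INS-1E rat cells / Quantity: 8000 cells per well / Medium: RPMI without phenol red, 5% FBS / Probe or stimulus: three-cytokine cocktail (IFN-γ, TNF-α, IL-1β) / Dosing: one compound concentration, pin transfer / Timing: 48 h co-treatment, 10 min post-lysis read / Technique: CellTiter-Glo luminescence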
A1 apoptosis 2 = blocks A1, raising caspase activity | MEF A1-2A-BIM cells, caspase-Glo luminescence, 3 h; percent of clofoctol response, DMSO zero | caspase activation, % (test concentration not listed) | 24,000 tested, under 10 active; in the data active means caspase activation above about 5.9%; inconclusive means no clear call, values can overlap the other calls; inactive means below about 2.2%
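Material: A1-2A-BIM-expressing MEF cells. Buffer or medium: RPMI-1640 plus 10% FBS. Incubation: cells settled overnight, compound exposure 3 h at 37 °C, 5% CO2. Signal: Caspase-Glo 3/7 luminescence, 1 h at room temperature.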
Numbers without * were called inactive; ? = inconclusive; nt = no result shown.

SMILES	T cruzi intra	INS-1E rescue	A1 apoptosis 2
C[C@H](CO)N1C[C@H](C)[C@H](CN(C)C)Oc2ncc(-c3ccccc3)cc2C1=O	63.1*	nt	-1.2
Cc1nnc(Sc2ccc(/C=N/NC(=O)CCCCCCC(=O)Nc3ccccc3O)o2)n1C	-3.4	0.9	nt
C[C@H](CO)N1C[C@H](C)[C@@H](CN(C)Cc2ccccc2)Oc2ccc(NC(=O)Nc3cccc4ccccc34)cc2CC1=O	nt	nt	0.5
O=C(O)CCCCCCC(=O)N/N=C/c1ccc(S(=O)(=O)O)o1	-11.8	-9.4	1.1
O=C(CCCCCCC(=O)Nc1ccccc1O)N/N=C/c1ccc[nH]1	4.6	9.9	0.4
C[C@@H]1CN([C@@H](C)CO)C(=O)c2cccc(NC(=O)Nc3ccc(C(F)(F)F)cc3)c2O[C@H]1CN(C)Cc1ccc2c(c1)OCO2	89.8*	-60.3	nt
C[C@@H]1CN([C@H](C)CO)C(=O)c2cccc(NC(=O)CCCCCC(=O)Nc3ccccc3N)c2O[C@@H]1CN(C)Cc1ccc(Oc2ccccc2)cc1	15.0	16.7	1.0
COc1ccc(NC(=O)N(C)C[C@H]2Oc3c(NS(=O)(=O)c4ccc(F)cc4)cccc3C(=O)N([C@@H](C)CO)C[C@H]2C)cc1	64.2*	0.9	-0.9
C[C@H](CO)N1C[C@H](C)[C@@H](CN(C)C(=O)Nc2ccc(C(F)(F)F)cc2)Oc2c(NC(=O)Nc3ccc(C(F)(F)F)cc3)cccc2C1=O	78.0*	-72.9	-0.6
COC(=O)CCCCCCC(=O)N/N=C/C[C@@H](C)CCC=C(C)C	0.0	-9.2	0.3
O=C(N/N=C/c1ccc(C(F)(F)F)cc1)c1ccccn1	-11.4	0.9	-10.8
C[C@H](CO)N1C[C@H](C)[C@H](CN(C)CC2CC2)Oc2c(NC(=O)c3ccncc3)cccc2C1=O	-20.6	0.4	0.4
C[C@H](CO)N1C[C@H](C)[C@H](CN(C)Cc2ccncc2)Oc2ncc(-c3cc4ccccc4o3)cc2C1=O	39.6	nt	nt
Cc1noc(C)c1NC(=O)N(C)C[C@@H]1Oc2c(NC(=O)c3cnccn3)cccc2C(=O)N([C@@H](C)CO)C[C@H]1C	-6.2	1.4	0.6
O=C(CCCCCCC(=O)Nc1ccccc1O)N/N=C/c1cccc(OCCO)c1	-1.3	-11.1	-1.2
COc1ccc(NC(=O)Nc2cccc3c2O[C@@H](CN(C)Cc2ccc(C(=O)Nc4ccccc4N)cc2)[C@@H](C)CN([C@H](C)CO)C3=O)cc1	nt	nt	-1.0
C[C@H](CO)N1C[C@H](C)[C@H](CN(C)C)Oc2ncc(-c3ccc(F)cc3)cc2C1=O	64.7*	nt	0.4
C[C@@H]1CN([C@H](C)CO)C(=O)c2cccc(NC(=O)c3nc4ccccc4s3)c2O[C@H]1CN(C)Cc1ccc(C(=O)Nc2ccccc2N)cc1	79.2*	18.0	nt
Cc1noc(C)c1S(=O)(=O)Nc1ccc2c(c1)C(=O)N([C@H](C)CO)C[C@H](C)[C@H](CN(C)Cc1ccc(Cl)c(Cl)c1)O2	?	-14.6	0.0
O=C(NO)c1cccc(C(=O)N/N=C/c2cccs2)c1	-5.3	-11.6	-0.1
C[C@@H]1CN([C@H](C)CO)C(=O)c2cc(N(C)C)ccc2O[C@@H]1CN(C)Cc1ccc(Cl)c(Cl)c1	20.9	-5.9	-1.4
C[C@H](CO)N1C[C@H](C)[C@H](CN(C)Cc2ccc(Cl)c(Cl)c2)Oc2c(NC(=O)Nc3ccccc3)cccc2C1=O	15.9	-46.2	0.1
C[C@@H]1CN([C@@H](C)CO)C(=O)CCCn2cc(nn2)CO[C@H]1CN(C)S(=O)(=O)c1ccc(F)cc1	-7.5	nt	nt
C[C@H](CO)N1C[C@H](C)[C@@H](CN(C)CC2CCCCC2)Oc2c(NC(=O)c3ccc(-c4nccs4)cc3)cccc2C1=O	44.8	-37.2	nt
C[C@@H]1CN([C@@H](C)CO)C(=O)c2cccc(NC(=O)Nc3ccc(C(F)(F)F)cc3)c2O[C@@H]1CN(C)Cc1ccc2c(c1)OCO2	60.8*	-33.0	0.6
SMILES	T cruzi intra	INS-1E rescue	A1 apoptosis 2
CC(C)NC(=O)Nc1cccc2c1O[C@H](CN(C)Cc1ccc(Oc3ccccc3)cc1)[C@H](C)CN([C@@H](C)CO)C2=O	-0.6	-22.3	-0.1
C[C@@H]1CCCCO[C@@H](CN(C)Cc2ccncc2)[C@@H](C)CN([C@@H](C)CO)C(=O)c2cc(NC(=O)Nc3ccc(C(F)(F)F)cc3)ccc2O1	nt	nt	0.1
Cc1ccc(S(=O)(=O)Nc2ccc3c(c2)CC(=O)N([C@H](C)CO)C[C@@H](C)[C@@H](CN(C)Cc2ccc(Cl)c(Cl)c2)O3)cc1	70.8*	-51.3	nt
CC(=O)O[C@@H]1[C@H](c2ccc(=O)oc2)C2[C@H](C)C[C@H]3[C@@H](CC[C@@H]4C[C@@H](O)CC[C@@]43C)[C@]23O[C@H]13 (stereo partly specified)	nt	nt	0.2
C[C@@H]1CN([C@H](C)CO)C(=O)c2cccc(NC(=O)Nc3cccc4ccccc34)c2O[C@@H]1CN(C)Cc1ccc(-c2ccccc2)cc1	61.3*	-18.7	nt
C[C@H](CO)N1C[C@H](C)[C@H](CN(C)CC2CC2)Oc2c(NC(=O)CCCCCC(=O)Nc3ccccc3N)cccc2C1=O	9.6	9.5	-0.4
C[C@H](CO)N1C[C@H](C)[C@H](CN(C)Cc2ccc(C(=O)Nc3ccccc3N)cc2)Oc2ccc(NS(=O)(=O)c3ccc(Cl)cc3)cc2CC1=O	59.9*	40.6	nt
COc1ccc(S(=O)(=O)N(C)C[C@H]2Oc3c(NC(=O)Nc4ccc(C(F)(F)F)cc4)cccc3C(=O)N([C@H](C)CO)C[C@@H]2C)cc1	?	-18.0	-0.8
C[C@@H]1CN([C@H](C)CO)C(=O)c2cccc(NC(=O)Nc3ccc(C(F)(F)F)cc3)c2O[C@H]1CN(C)Cc1ccc2c(c1)OCO2	80.0*	-57.7	-0.9
C[C@H](CO)N1C[C@H](C)[C@H](CN(C)Cc2ccc(-c3ccccc3)cc2)Oc2ccc(NC(=O)NC3CCCCC3)cc2CC1=O	39.0	-20.5	nt
C[C@@H]1CN([C@H](C)CO)C(=O)c2cccc(NC(=O)NC3CCCCC3)c2O[C@@H]1CN(C)Cc1ccc(-c2ccccc2)cc1	70.2*	-32.1	nt
COC(=O)C1=C/c2ccccc2C(C)N(Cc2ccc(OC)cc2)/C=C\1C(=O)OC (stereo unspecified)	nt	nt	1.2
Cc1noc(C)c1S(=O)(=O)Nc1ccc2c(c1)C(=O)N([C@H](C)CO)C[C@H](C)[C@@H](CN(C)Cc1ccc(C(=O)Nc3ccccc3N)cc1)O2	68.2*	-14.4	1.1
O=C(NO)c1ccc(C(=O)N/N=C/c2ccc(O)cc2Br)cc1	-14.0	11.8	-2.6
O=C(N/N=C/c1cccc(B(O)O)c1)c1ccccn1	-7.8	4.0	-10.0
CC(C)NC(=O)Nc1cccc2c1O[C@@H](CN(C)Cc1ccc(Oc3ccccc3)cc1)[C@@H](C)CN([C@@H](C)CO)C2=O	-49.0	-7.0	-0.9
